# Tested on: Rattus norvegicus
# Assay: Fall in mean arterial blood pressure (MABP) at 1 mg/kg po bid for 4 days after first treatment in conscious chronically-instrumented renovascular hypertensive rats
# Type: functional
# Settings: not given
# Summary of the method: (§1)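 Male Chbb:THOM rats (140–150 g) made renovascular hypertensive by a silver clip (internal diameter 0.20 mm) on the left renal artery under pentobarbitone-sodium (50 mg/kg ip). Chronic-use pressure transmitter implanted. Conscious animals dosed orally twice daily for 4 days. Mean arterial pressure and heart rate recorded continuously at 1-h intervals over 96 h, given as mean ± SE.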
row,Structure (SMILES),MABP [mmHg]
1,CCCc1nc2c(C)cc(-c3nc4ccccc4n3C)cc2n1Cc1ccc(-c2ccccc2C(=O)O)cc1,42

# Target: T1, Type-1 angiotensin II receptor B (Rattus norvegicus, UniProt P29089)
# T1 sequence (P29089 whole entry): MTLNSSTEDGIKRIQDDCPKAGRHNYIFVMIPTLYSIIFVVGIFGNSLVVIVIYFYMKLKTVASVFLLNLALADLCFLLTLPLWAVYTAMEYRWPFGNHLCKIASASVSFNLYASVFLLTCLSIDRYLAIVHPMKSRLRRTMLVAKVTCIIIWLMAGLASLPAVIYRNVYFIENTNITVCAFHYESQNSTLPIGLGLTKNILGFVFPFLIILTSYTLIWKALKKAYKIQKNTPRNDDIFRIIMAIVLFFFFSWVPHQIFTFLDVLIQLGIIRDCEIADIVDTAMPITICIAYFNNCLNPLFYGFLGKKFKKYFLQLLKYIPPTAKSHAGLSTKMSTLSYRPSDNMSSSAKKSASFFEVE
# Assay: Inhibition of specific binding of [125I]angiotensin-II to angiotensin 1 receptor in rat lung membrane preparation
# Type: cell membranes
# Settings: not given
# Summary of the method: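 Membranes from lungs of male Wistar rats (Chbb:THOM, 200–220 g), homogenized in Tris buffer pH 7.20 and spun at 1000g, then twice at 48 000g. DMSO ≤1%. Nonspecific binding defined with 1 μM AII. Filtration, gamma counting. IC50 from nonlinear fit; Ki by Cheng–Prusoff.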
row,IC50 [nM],Structure (SMILES)
1,1200,CCCCc1nc2cc(C)ccc2n1Cc1ccc(-c2ccccc2C(=O)O)cc1
2,3,CCCc1nc2ccc(-c3nc4ccccc4n3C)cc2n1Cc1ccc(-c2ccccc2C(=O)O)cc1
3,3,CCCc1nc2c(C)cc(-c3nc4ccccc4n3C)cc2n1Cc1ccc(-c2ccccc2C(=O)O)cc1
4,3,CCCc1nc2c(C)cc(-c3cn4ccccc4n3)cc2n1Cc1ccc(-c2ccccc2-c2nnn[nH]2)cc1
5,480,CCCCc1nc2cccc(C)c2n1Cc1ccc(-c2ccccc2C(=O)O)cc1
6,1700,CCCCc1nc2c(N)cccc2n1Cc1ccc(-c2ccccc2C(=O)O)cc1
7,13,CCCc1nc2c(C)cc(-c3nc4ccccc4n3C)cc2n1Cc1ccc(-c2ccccc2-c2nnn[nH]2)cc1
8,400,CCCCc1nc2ccccc2n1Cc1ccc(-c2ccccc2C(=O)O)cc1
9,5700,CCCCc1nc2c(NC(C)=O)cccc2n1Cc1ccc(-c2ccccc2C(=O)O)cc1
10,180,CCCCc1nc2ccc(NC(C)=O)cc2n1Cc1ccc(-c2ccccc2C(=O)O)cc1
11,240,CCCc1nc2ccc(-c3nc4ccccc4o3)cc2n1Cc1ccc(-c2ccccc2-c2nn[nH]n2)cc1
12,1200,CCCCc1nc2c(C)cccc2n1Cc1ccc(-c2ccccc2C(=O)O)cc1
13,5,CCCc1nc2ccc(-c3nc4ccccc4n3C)cc2n1Cc1ccc(-c2ccccc2-c2nn[nH]n2)cc1
14,850,CCCCc1nc2ccc(C)cc2n1Cc1ccc(-c2ccccc2C(=O)O)cc1
15,158,CCCc1nc2c(C)cc(CN(C)C)cc2n1Cc1ccc(-c2ccccc2C(=O)O)cc1
16,5,CCCc1nc2c(C)cc(-c3ccccn3)cc2n1Cc1ccc(-c2ccccc2-c2nnn[nH]2)cc1
17,540,CCCCc1nc2ccc(N)cc2n1Cc1ccc(-c2ccccc2C(=O)O)cc1
18,820,CCCCc1nc2cc(N)ccc2n1Cc1ccc(-c2ccccc2C(=O)O)cc1

# Further lines, the compound ahead of its results:
row,Structure (SMILES),IC50 [nM]
1,CCCCc1nc2ccc(N3CCCCS3(=O)=O)cc2n1Cc1ccc(-c2ccccc2-c2nnn[nH]2)cc1,3
2,CCCCC(=O)Nc1ccc2nc(CCCC)n(Cc3ccc(-c4ccccc4C(=O)O)cc3)c2c1,86
3,CCCCc1nc2c(NC(=O)NC3CCCCC3)cccc2n1Cc1ccc(-c2ccccc2C(=O)O)cc1,29300
4,CCCCCNc1ccc2nc(CCCC)n(Cc3ccc(-c4ccccc4C(=O)O)cc3)c2c1,390
5,CCCCc1nc2ccc(N3CCCCC3=O)cc2n1Cc1ccc(-c2ccccc2-c2nnn[nH]2)cc1,4
6,CCCc1nc2ccc(-c3ccccn3)cc2n1Cc1ccc(-c2ccccc2-c2nnn[nH]2)cc1,11
7,CCCCc1nc2ccc(N3CCCCC3=O)cc2n1Cc1ccc(-c2ccccc2C(=O)O)cc1,81
8,CCCCc1nc(Cl)c(CO)n1Cc1ccc(-c2ccccc2C(=O)O)cc1,350
9,CCCCc1nc2ccc(N3CCCCS3(=O)=O)cc2n1Cc1ccc(-c2ccccc2C(=O)O)cc1,34
10,CCCCc1nc2ccc(NC(=O)NC3CCCCC3)cc2n1Cc1ccc(-c2ccccc2-c2nn[nH]n2)cc1,21
11,CCCCc1nc2ccc(N3CCCCC3)cc2n1Cc1ccc(-c2ccccc2C(=O)O)cc1,160
12,CCCCc1nc2ccc(N(C)C(=O)NC3CCCCC3)cc2n1Cc1ccc(-c2ccccc2C(=O)O)cc1,26
13,CCCCc1nc2ccc(N(C)C(=O)NC3CCCCC3)cc2n1Cc1ccc(-c2ccccc2-c2nn[nH]n2)cc1,10
14,CCCCc1nc2ccc(NC(=O)NC3CCCCC3)cc2n1Cc1ccc(-c2ccccc2C(=O)O)cc1,26
15,CCCCc1nc2cc(NC(=O)NC3CCCCC3)ccc2n1Cc1ccc(-c2ccccc2C(=O)O)cc1,800
16,CCCCc1nc2ccc(N(C)S(=O)(=O)CCC)cc2n1Cc1ccc(-c2ccccc2C(=O)O)cc1,33
17,CCCCc1nc2cc(NC(C)=O)ccc2n1Cc1ccc(-c2ccccc2C(=O)O)cc1,460
18,CCCCc1nc2cccc(NC(C)=O)c2n1Cc1ccc(-c2ccccc2C(=O)O)cc1,1800
19,CCCCc1nc2ccc(NC(=O)N(C)C)cc2n1Cc1ccc(-c2ccccc2-c2nn[nH]n2)cc1,8
20,CCCCc1nc2ccc(NC(=O)N(C)C)cc2n1Cc1ccc(-c2ccccc2C(=O)O)cc1,24
21,CCCCc1nc2cccc(NC(=O)NC3CCCCC3)c2n1Cc1ccc(-c2ccccc2C(=O)O)cc1,160

# Tested on: Rattus norvegicus
# Assay: Maximum fall in mean arterial blood pressure (MABP) at 1 mg/kg po bid after 4 days of treatment in conscious chronically-instrumented renovascular hypertensive rats
# Type: functional
# Settings: not given
# Summary of the method: as §1
row,Structure (SMILES),MABP [mmHg]
1,CCCc1nc2c(C)cc(-c3nc4ccccc4n3C)cc2n1Cc1ccc(-c2ccccc2C(=O)O)cc1,68

# Tested on: Rattus norvegicus
# Assay: Tested for percent inhibition of AII pressor response 2 hr after i.v. administration of 0.3 mg/Kg in rats
# Type: functional
# Settings: iv
row,Structure (SMILES),inhibition in vivo at 0.3 mg/kg [%]
1,CCCCc1nc2ccc(N3CCCCS3(=O)=O)cc2n1Cc1ccc(-c2ccccc2-c2nnn[nH]2)cc1,60
2,CCCCc1nc2ccc(N3CCCCC3=O)cc2n1Cc1ccc(-c2ccccc2-c2nnn[nH]2)cc1,60
